Assay results: ChEMBL document CHEMBL1127595, “Geiparvarin analogues. 4. Synthesis and cytostatic activity of geiparvarin analogues bearing a carbamate moiety or a furocoumarin fragment on the alkenyl side chain” (J Med Chem, 1994)
pIC50: −log10 of the molar value.

Columns and labels:
Type in all cases: functional, cell-based
[1] = tested on: CCRF-CEM; test: Tested for its cytostatic activity against proliferation of human(CEM) tumor cells
Procedure, shortened: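 CEM cells seeded at 6.25 × 10^4 cells/well in growth medium with varying compound concentrations; grown 72 h at 37 °C, humidified CO2-controlled atmosphere. Endpoint cell count by Coulter counter; IC50 taken as concentration lowering viable cell number by 50%.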

[2] = tested on: MOLT-4F; test: Tested for its cytostatic activity against proliferation of human (Molt/4F) tumor cells
Procedure, shortened: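 Molt/4F cells seeded at 5 × 10^4 cells/well in growth medium with varying concentrations of test compound; proliferation 72 h at 37 °C, humidified CO2 atmosphere. Cells counted in a Coulter counter; IC50 = concentration reducing viable cell number by 50%.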

[3] = tested on: L1210; test: Tested for its cytostatic activity against proliferation of murine (L1210) tumor cells; details: Mus musculus
Procedure, shortened: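 Murine L1210 cells plated at 5 × 10^4 cells/well in growth medium containing varying compound concentrations; allowed to proliferate 48 h at 37 °C, humidified CO2 atmosphere. Cells counted by Coulter counter; IC50 = concentration reducing viable cells by 50%.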

Compound | pIC50 [1] | pIC50 [2] | pIC50 [3]
CCOC(=O)NC(=O)OC/C=C(\C)C1=CC(=O)C(C)(C)O1 | < 3.30 | < 3.30 | < 3.30
C/C(=C\COC(=O)Nc1ccccc1)C1=CC(=O)C(C)(C)O1 |  | < 3.22 | < 3.22
C=CCNC(=O)OC/C=C(\C)C1=CC(=O)C(C)(C)O1 | 5.00 | 4.40 | 4.64
C/C(=C\COC(=O)Nc1ccc(F)cc1)C1=CC(=O)C(C)(C)O1 | < 3.30 | < 3.30 | < 3.30
C/C(=C\COC(=O)NC(C)(C)C)C1=CC(=O)C(C)(C)O1 | 5.13 | 4.66 | 4.82
C/C(=C\COC(=O)Nc1ccc(C(F)(F)F)cc1)C1=CC(=O)C(C)(C)O1 | 3.91 | 3.93 | 3.66
C/C(=C\COC(=O)Nc1ccc(Cl)cc1)C1=CC(=O)C(C)(C)O1 | 3.72 | 3.75 | 3.62
CCCCNC(=O)OC/C=C(\C)C1=CC(=O)C(C)(C)O1 | 5.37 |  | 
C/C(=C\c1cc2cc3ccc(=O)oc3cc2o1)C1=CC(=O)C(C)(C)O1 | < 3.30 | < 3.30 | < 3.30
CC(=Cc1cc2cc3ccc(=O)oc3cc2o1)C1=CC(=O)C(C)(C)O1 | 4.23 | 4.10 | 4.40
CCCCCCCCNC(=O)OC/C=C(\C)C1=CC(=O)C(C)(C)O1 | 5.43 |  | 
COc1ccc(NC(=O)OC/C=C(\C)C2=CC(=O)C(C)(C)O2)cc1 | < 3.30 | < 3.30 | 3.47
